# According to PMC4010123 (Neuron, 2014):
# Entries after “also recorded” stand apart in the source; their conditions may differ.
# Tests used:
# total NR2B = experiment: Total NR2B levels in hippocampal slices; type: cell-based, mouse; settings: acute hippocampal slices, NMDA 50 or 100 μM, 15 min
# How it was run: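 Acute mouse hippocampal slices were exposed to NMDA (50 or 100 μM, 15 min) in Mg2+-free Krebs buffer. Lysates were prepared with protease and phosphatase inhibitors and immunoblotted for total NR2B.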
# [1] = test system: Ser1116 of NR2B phosphorylated by Cdk5; experiment: P-S1116 NR2B in acute hippocampal slices; type: cell-based, mouse
# NR2B [2] = settings: infusion into dorsal hippocampus; ref Zhang et al., 2008; cited from earlier work
# [3] = test system: hippocampal CA3-CA1 pathway (fEPSP); experiment: Extracellular field recordings, CA3-CA1 fEPSP slope in hippocampal slices; type: cell-based, mouse; settings: for fEPSP slope, effect of NR2B siP in presence of Ro 25–6981: Ro 25–6981 3 μM, added 10 min before Pen siP (2 μM, 30 min)
# How it was run: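 Hippocampal slices were used; wild-type slices came from 3-month-old C57BL/6 mice. CA1 fEPSPs were evoked by bipolar Schaffer collateral stimulation (0.1 ms pulses at 0.033 Hz) at the intensity giving 50% of maximal slope. After a stable baseline, Pen-tagged test or control peptide was perfused for 30 min. Where used, Ro 25–6981 (3 μM) perfusion began 10 min before peptide. Read-out: percent change from baseline fEPSP slope.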
# [4] = test system: NMDAR / NR2B component of NMDAR-EPSC; experiment: Whole-cell voltage-clamp NMDAR-EPSC, CA1 pyramidal neurons in hippocampal slices; type: cell-based, mouse
# How it was run: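 Acute mouse hippocampal slices were pretreated with vehicle or Cdk5 inhibitor. Whole-cell voltage-clamp recordings of synaptically evoked NMDAR-EPSCs were made from CA1 pyramidal neurons, first without and then with the NR2B blocker ifenprodil. The ifenprodil-sensitive part was taken as the NR2B component; decay kinetics were also measured.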
# mice = experiment: Fear conditioning in mice, acute infusion into dorsal hippocampus; type: in vivo, mouse
# NR2B [5] = experiment: NR2B cell surface expression in siP-infused hippocampal area CA1; type: in vivo; settings: rat CA1, NR2B siP vs scramble control; 4 pooled tissue punches
# How it was run: (§1)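 Sprague-Dawley rats received continuous bilateral dorsal hippocampal infusion of test or scrambled peptide by osmotic pump. Epifluorescent CA1 tissue punches were immunoblotted, with protease and phosphatase inhibitors present. P-S1116 was expressed as the P-S1116/total NR2B ratio. Cell surface NR2B was measured from 4 pooled punches per condition.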
# Sprague-Dawley rats = experiment: Fear conditioning in rats, chronic infusion into dorsal hippocampus; type: in vivo, rat; settings: for conditioned fear response at 96 h: extinction trial, both groups (siP and scrambled) (Figure S4E)
# How it was run: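 Two-month-old Sprague-Dawley rats received continuous bilateral dorsal hippocampal infusion by mini-osmotic pump, starting 24 h before training. Training: 2 min exploration, then a 30 s tone (90 dB, 10 kHz) co-terminating with a foot shock (2 s, 0.7 mA); 2 min more in the box. Context tests: 5 min at 24, 48, 72 and 96 h. Tone recall at 27 h in a novel vanilla context (3 min, then 3 min tone). Freezing was time-sampled every 5 s, blind. After extinction and pump expiry, rats were retrained (0.7 mA) and context-tested 24 h later.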
# Ser1116 of NR2B [6] = experiment: P-S1116 NR2B in CA1 after siP infusion and fear conditioning; type: in vivo; settings: NR2B siP infusion (Figure S5A)
# How it was run: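 Test peptide or control peptide was infused into dorsal hippocampus before fear conditioning. Animals were killed 1 h after training, and CA1 lysates were prepared with protease and phosphatase inhibitors. P-S1116 and total NR2B were measured by quantitative immunoblot and reported as the P-S1116/total NR2B ratio. Data are mean ± SEM.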
# [7] = test system: Cdk5 (substrate recombinant NR2B, Ser1116); experiment: In vitro phosphorylation of Ser1116 NR2B by Cdk5; type: biochemical; settings: immunoblot
# [8] = test system: NR2B component of NMDAR EPSC; experiment: Ifenprodil-sensitive NR2B component of NMDAR EPSC in slices; type: cell-based; settings: slices incubated with NR2B siP vs scramble control; n = 6–7
# [9] = test system: Cdk5-NR2B protein-protein interaction; experiment: Co-immunoprecipitation of Cdk5 and NR2B from hippocampal slices; type: cell-based, mouse; settings: 4 pooled slices per sample
# How it was run: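 Acute mouse hippocampal slices were treated in Mg2+-free Krebs buffer with test peptide, scrambled peptide or Cdk5 inhibitor. Four slices were pooled per sample for NR2B–Cdk5 co-immunoprecipitation and immunoblotting, with Cdk5 input shown.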
# Ser1116 of NR2B [10] = experiment: P-S1116 in siP-infused hippocampal area CA1; type: in vivo; settings: rat CA1, NR2B siP vs scramble control; n = 4
# How it was run: as §1
# NMDAR/AMPAR EPSC = experiment: NMDA/AMPA EPSC ratio in cortical slices; type: cell-based; settings: cortical slices (pyramidal neurons), NR2B siP vs scrambled control; n = 12–16
# [11] = test system: Cdk5 (substrate inhibitor-1); experiment: In vitro phosphorylation of inhibitor-1 by Cdk5; type: biochemical; settings: Figure S3A
# rats = experiment: Nociception, pain threshold and motor reflexes; type: in vivo, rat; settings: chronic infusion (Figure S4B and C)
# How it was run: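 Rats received continuous bilateral infusion of the test peptide or a scrambled control into dorsal hippocampus by mini-osmotic pump, starting 24 h before fear conditioning. Nociception was scored as the foot-shock threshold that elicits flinching, jumping and vocalizing in the conditioning box; a tail flick test was also used. Scoring was blind. Data are mean ± SEM.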
# NR2B-Cdk5 interaction = experiment: Pull-down of Cdk5 by recombinant GST-tagged NR2B in vitro; type: binding; settings: n = 3
# NR2B [12] = experiment: Cell surface biotinylation of NR2B in hippocampal slices; type: cell-based, mouse; settings: n = 4
# [13] = test system: Ser1116 of NR2B phosphorylated by Cdk5; experiment: P-S1116 NR2B in acute striatal slices; type: cell-based; settings: acute mouse striatal slices, NR2B siP (Figure S3C and D)
# How it was run: (§2)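 Acute mouse striatal slices were treated in Mg2+-free Krebs buffer with polyarginine (R7)-tagged test peptide (0–100 μM, 0–180 min). Lysates were prepared with protease and phosphatase inhibitors and immunoblotted. For NR2B, P-S1116 was expressed as the P-S1116/total NR2B ratio; for DARPP-32, phospho-Thr75 was probed with total DARPP-32.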
# NR2B or Cdk5 = experiment: NR2B and Cdk5 expression levels in hippocampal slices; type: cell-based, mouse; settings: NR2B siP
# How it was run: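 Mouse hippocampal slices treated in Mg2+-free Krebs buffer with the test peptide (0–100 μM, 0–180 min) or a scrambled control peptide. NR2B–Cdk5 association was assessed by co-immunoprecipitation using 4 pooled slices per sample. NR2B and Cdk5 levels were immunoblotted, with loading shown.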
# GFP-NR2B = experiment: Cell surface GFP-NR2B in dendrites of cultured hippocampal neurons; type: cell-based, rat; settings: NR2B siP 2 μM, 30 min, vs control peptide (S1116A); n = 49–64 cells
# [14] = test system: Thr75 DARPP-32 (Cdk5 substrate); experiment: phospho-Thr75 DARPP-32 in acute brain slices; type: cell-based, mouse; settings: acute striatal slices, NR2B siP (Figure S3C and D)
# How it was run: as §2
# [15] = slices from Cdk5 cKO mice, NR2B siP 2 μM, 30 min, n = 3
molecule,measurement,setting,value
"CN[C@H](CC(=O)O)C(=O)O [NMDA, N-methyl-D-aspartate]",total NR2B levels,total NR2B,reduced total NR2B levels
same,P-S1116 normalized to total NR2B,"[1]; acute hippocampal slices, NMDA 50 or 100 μM, 15 min, n = 4",dose-dependently attenuated P-S1116
C[C@@H](CN1CCC(Cc2ccccc2)CC1)[C@@H](O)c1ccc(O)cc1 [Ro25–6981],contextual fear learning,NR2B [2],impair contextual fear learning
same,locomotor or anxiety-related behavior,NR2B [2],but not locomotor or anxiety-related behavior
same,"fEPSP slope, effect of NR2B siP in presence of Ro 25–6981",[3]; n = 3,blocked
CC(C(O)c1ccc(O)cc1)N1CCC(Cc2ccccc2)CC1 (stereo not shown) [ifenprodil],contextual fear learning,NR2B [2],impair contextual fear learning
same,locomotor or anxiety-related behavior,NR2B [2],but not locomotor or anxiety-related behavior
same,reduction of NMDAR-EPSC by ifenprodil in control slices,"[4]; controls (vehicle), n = 6–7",20%
same,reduction of NMDAR-EPSC by ifenprodil in CP681301-treated slices,"[4]; slices treated with CP681301, n = 6–7",33%
C=C1[C@@H](O)[C@@H]2O[C@]3(CC[C@H](/C=C/[C@@H](C)[C@@H]4CC(C)=C[C@@]5(O[C@H](C[C@@](C)(O)C(=O)O)CC[C@H]5O)O4)O3)CC[C@H]2O[C@@H]1[C@@H](O)C[C@H](C)[C@H]1O[C@@]2(CCCCO2)CC[C@H]1C [okadaic acid],ability of NMDA to reduce P-S1116 in presence of okadaic acid,"[1]; hippocampal slices, PP2A/PP1 inhibitor okadaic acid + NMDA (Figure S2C)",attenuated
RRPPRSPDHKRYFRDKE [NR2B siP],"freezing levels in context test, acute compared with chronic infusion","mice; 3 month-old mice, acute infusion",comparable to the levels observed with chronic infusion
same,freezing in the tone test,"mice; 3 month-old mice, acute infusion 90 min prior to conditioning, n = 6–10",not freezing to tone; also recorded: did not reveal any significant changes
same,"contextual fear memory, increase, aged mice","mice; 14 month-old mice, acute infusion 90 min prior to training, vs control peptide or non-infused cannulated controls (Figure S5B)",1.7 fold
same,NR2B cell surface expression,NR2B [5],increases NR2B cell surface expression
same,contextual memory enhancement during extinction trials,"Sprague-Dawley rats; rats, 48 and 72 h after initial training (Figure S4D and E)",contextual memory enhancement persisted
same,tone-induced freezing,"Sprague-Dawley rats; rats, chronic infusion, 27 h after conditioning",no effect
same,conditioned fear response at 96 h,Sprague-Dawley rats; rats,extinguished by 96 h for both groups
same,contextual fear memory 24 h after re-training,"Sprague-Dawley rats; rats, re-trained after extinction and expiration of pump (Figure S4F)",increased
same,contextual fear memory,"Sprague-Dawley rats; two-month-old rats, chronic infusion, n = 20",improved contextual fear memory
same,P-S1116 NR2B in CA1 one hour post-training,Ser1116 of NR2B [6],decreased P-S1116 NR2B in CA1 one hour post-training
same,in vitro phosphorylation of Ser1116 NR2B by Cdk5,[7],dose-dependently inhibits
same,"ifenprodil-sensitive NR2B component of NMDAR EPSC, increase",[8],1.5 fold
same,Cdk5-NR2B co-immunoprecipitation / interaction,[9],disrupts NR2B-Cdk5 interaction; also recorded: effectively blocked subsequent co-immunoprecipitation of Cdk5 and NR2B
same,P-S1116 in infused region,Ser1116 of NR2B [10],reduces P-S1116
same,"fEPSP slope, effect of NR2B siP in presence of Ro 25–6981",[3]; n = 3,did not show a significant effect
same,"fEPSP slope, steady state after washout, relative to control treated slices","[3]; hippocampal slices, after washout of NR2B siP (Pen siP), vs control peptide",1.6 fold
same,"fEPSP slope in Cdk5 cKO, effect",[3]; [15],almost absent in Cdk5 cKO mice
same,"fEPSP slope in Cdk5 cKO, increase",[3]; [15],1.2 fold
same,"NMDA/AMPA EPSC ratio, increase",NMDAR/AMPAR EPSC,1.8 fold
same,in vitro phosphorylation of inhibitor-1,[11],did not inhibit
same,"nociception, pain threshold, or motor reflexes",rats,"neither NR2B siP, nor scrambled control affected nociception, pain threshold, or motor reflexes"
same,block of pull-down of Cdk5 by GST-tagged NR2B,NR2B-Cdk5 interaction,most potently blocked the pull-down of Cdk5; also recorded: dose-dependently disrupts NR2B-Cdk5 binding in vitro
same,"NR2B cell surface levels, increase, siP","NR2B [12]; NR2B siP 1 h, 100 μM",3.3 fold
same,NR2B cell surface levels,"NR2B [12]; NR2B siP or Scramble 1 h, 100 μM, or CP681301 1 h, 50 μM",increased
same,P-S1116 in striatal slices,[13],time-dependently reduced P-S1116
same,levels of NR2B or Cdk5 expression,NR2B or Cdk5,did not alter levels of NR2B or Cdk5 expression
same,"cell surface GFP-NR2B levels, increase, siP",GFP-NR2B,1.5 fold
same,phosphorylation state of Thr75 DARPP-32,[14],no effect
"RRRSYFHKEDRPPRDK [scrambled, reference compound]",conditioned fear response at 96 h,Sprague-Dawley rats; rats,extinguished by 96 h for both groups
same,in vitro phosphorylation of Ser1116 NR2B by Cdk5,[7],did not attenuate Ser1116 phosphorylation in vitro
same,in vitro phosphorylation of Ser1116 NR2B by Cdk5,[7]; listed as scramble,no effect
same,Cdk5-NR2B co-immunoprecipitation / interaction,[9],did not affect Cdk5-NR2B interactions
same,"nociception, pain threshold, or motor reflexes",rats,"neither NR2B siP, nor scrambled control affected nociception, pain threshold, or motor reflexes"
